Measurements as given in publication PMC3767132 (Organic & biomolecular chemistry, 2012).
Where two headings read alike, the source gives them in different places.

Legend:
[1] = test system: HUVEC; assay: HUVEC cell-viability assay using calcein-AM; format: cell-based, human; conditions: for IC50: Homo sapiens, HUVEC, read-out: IC50 Calcein-AM HUVEC
[2] = test system: MetAP; assay: Immunoblot of Met-14-3-3γ; format: cell-based, human; conditions: for Immunoblot Met-14-3-3γ: compound treated HUVEC lysates, 24 h, signal relative to DMSO = 1.0
How it was run: (§1)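 HUVEC were exposed to test compound for 24 h, typically at 5 μM (some up to 10 μM), with DMSO as negative control. Lysates were immunoblotted for Met-14-3-3γ, 14-3-3γ, Ac-p53 and total p53. Band densities were taken as Met-14-3-3γ/14-3-3γ and Ac-p53/p53 per lane, relative to DMSO = 1.0. Ac-p53 was scored −(<2.0), +(2.0–7.0), ++(7.1–11.6), +++(>11.6).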

[3] = target: hMetAP1 (Homo sapiens, UniProt P53582); assay: human MetAP1 enzyme assay; format: biochemical; conditions: for IC50: 10 μM Co2+
[4] = target: hMetAP2 (Homo sapiens, UniProt P50579); assay: human MetAP2 enzyme assay; format: biochemical
Sequence of hMetAP2 (P50579 whole entry): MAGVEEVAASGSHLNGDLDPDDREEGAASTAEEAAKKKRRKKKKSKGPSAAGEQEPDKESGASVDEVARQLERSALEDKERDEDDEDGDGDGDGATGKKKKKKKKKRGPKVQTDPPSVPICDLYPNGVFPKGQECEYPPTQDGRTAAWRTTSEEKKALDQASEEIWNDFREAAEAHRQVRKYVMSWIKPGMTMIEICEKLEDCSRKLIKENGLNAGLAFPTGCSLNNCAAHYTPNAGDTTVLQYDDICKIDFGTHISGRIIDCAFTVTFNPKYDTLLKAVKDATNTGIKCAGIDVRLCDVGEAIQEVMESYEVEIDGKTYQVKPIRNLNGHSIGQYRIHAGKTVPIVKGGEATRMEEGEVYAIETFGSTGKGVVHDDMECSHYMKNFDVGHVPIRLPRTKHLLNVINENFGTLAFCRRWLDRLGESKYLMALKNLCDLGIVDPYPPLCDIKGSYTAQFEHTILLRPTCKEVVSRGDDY

[5] = test system: HFF; assay: HFF cell-viability assay using calcein-AM; format: cell-based, human; conditions: for IC50: Homo sapiens, HFF, read-out: IC50 Calcein-AM HFF
[6] = test system: Jurkat-T; assay: Jurkat T proliferation assay, 3H-T uptake; format: cell-based; conditions: for IC50: Homo sapiens, Jurkat, read-out: IC50 3H-T Uptake Jurkat-T
[7] = test system: HUVEC; assay: HUVEC proliferation assay using [3H]-thymidine incorporation; format: cell-based, human
[8] = Metal complexation by UV-vis spectra in MetAP assay buffer; format: physicochemical; conditions: 10 μM in MetAP assay buffer
How it was run: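 UV–vis absorption spectra recorded for the test compound at 10 μM in MetAP assay buffer, without and with metal ions. Metals were added as MnCl2 or CoCl2 at 10 μM, a buffer and metal level chosen to emulate the enzyme assay. Complexation was read as shifts in λmax and changes in band intensity.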

[9] = test system: HeLa; assay: HeLa proliferation assay, 3H-T uptake; format: cell-based; conditions: for IC50: Homo sapiens, HeLa, read-out: IC50 3H-T Uptake HeLa
[10] = test system: SIRT1; assay: Immunoblot of Ac-p53; format: cell-based, human; conditions: for Immunoblot Ac-p53: compound treated HUVEC lysates, 24 h, signal relative to DMSO = 1.0
How it was run: as §1

[11] = test system: HUVEC; assay: Cytotoxicity seen on treatment of HUVEC for immunoblotting; format: cell-based, human; conditions: 0.5 μM for 24 h
[12] = test system: sirtuin 1 (SIRT1); conditions: read-out: IC50 SIRT1; cited from earlier work
[13] = test system: HUVEC; assay: DCF-DA assay of ROS levels in HUVEC; format: cell-based, human; conditions: HUVEC treated with 10 μM, data not shown
[14] = read-out: IC50 hMetAP1, enzyme assay
[15] = read-out: IC50 hMetAP2, enzyme assay, 10 μM Mn2+
[16] = Homo sapiens, HUVEC, read-out: IC50 HUVEC
[17] = Homo sapiens, HUVEC, read-out: IC50 HUVEC, proliferation, 3H-T uptake
[18] = up to 10 μM, HUVEC, data not shown

SMILES | IC50 [1] | Immunoblot Met-14-3-3γ [2] | b = bottom value of the curve, Calcein-AM HFF [5] | IC50 [5] | IC50 [6] | IC50 [7, 16] | complexation with Mn2+ and Co2+ ions (UV-vis) [8] | IC50 [9] | Immunoblot Ac-p53 [10] | IC50 ([3]; IC50 hMetAP1, enzyme assay) | IC50 [4] | also measured
CN(C)S(=O)(=O)Oc1ccc([N+](=O)[O-])c2cccnc12 [Entry 48, 5-nitroquinolin-8-yl dimethylsulfamate] | 4.21 ± 1.4 µM | + (+, ≥1.5) | 23% | 2.26 ± 0.3 µM | 1.73 ± 0.2 µM | 0.77 ± 0.1 µM | does form chelates | 2.41 ± 0.8 µM | +++ (+++, >11.6) |  |  | IC50 [3, 14]: > 15 µM; IC50 [4, 15]: 0.057 ± 0.015 µM; concentration of maximal sirtuin inhibition (biphasic mode) ([10]; HUVEC immunoblot, Ac-p53): around 2 μM
O=C(Nc1cc(Cl)cc(Cl)c1)Oc1ccc(Cl)c2cccnc12 [Entry 24, 5-Chloroquinolin-8-yl 3,5-dichlorophenylcarbamate] | 0.746 ± 0.19 µM |  | 17% | 2.69 ± 0.5 µM |  |  | lack of complexation |  |  | > 15 µM | 0.024 ± 0.007 µM | IC50 [7, 17]: 0.324 ± 0.06 µM; cytotoxicity in HUVEC [11]: not enough cells were left
O=C(Nc1ccc(O)c2ncccc12)c1ccccc1 [Entry 40] |  | + (+, ≥1.5) |  |  |  |  | signs of complex formation |  | +++ (+++, >11.6) |  |  | IC50 [3, 14]: 6.45 µM; IC50 [4, 15]: > 40 µM; IC50 ([7]; read-out: IC50 HUVEC, proliferation, 3H-T uptake): 0.789 ± 0.11 µM
Cc1ccc(S(=O)(=O)Nc2ccc(N=O)c3cccnc23)cc1 [Entry 54, 4-methyl-N-(5-nitrosoquinolin-8-yl)benzene-sulfonamide] | 1.32 ± 0.2 µM | + (+, ≥1.5) | 22% | 0.782 ± 0.13 µM | 0.45 ± 0.05 µM | 0.204 ± 0.02 µM | formation of chelates | 0.59 ± 0.1 µM | − (−, <2.0) | 10.5 ± 0.9 µM | > 15 µM | b = bottom value in the dose-response curve, hMetAP1 ([3]; noted only when above 15%): 18%
O=[N+]([O-])c1ccc(O)c2ncccc12 [Entry 5, Nitroxoline, reference compound] | 5.13 ± 1.2 µM | + (+, ≥1.5) | 21% | 3.69 ± 1 µM | 1.58 ± 0.3 µM |  |  | 3.97 ± 0.9 µM | ++ (++, 7.1–11.6) |  |  | inhibition at 10 µM ([4]; read-out: inhibition of MetAP2 activity in HTS): > 90%; IC50 [12]: 20.2 µM; IC50 [7, 17]: 1.9 ± 0.3 µM
O=Nc1ccc(O)c2ncccc12 [Entry 33, 5-nitrosoquinolin-8-ol] | 3.72 ± 0.8 µM | − (−, >1.5) | 17% | 9.08 ± 1.2 µM | 0.36 ± 0.07 µM | 0.364 ± 0.2 µM |  | 0.64 ± 0.2 µM | + (+, 2.0–7.0) | > 15 µM | > 50 µM | ROS levels (DCF-DA) [13]: failed to observe any significant increase; affinity for Mn2+ (UV-vis) [8]: very little affinity
Nc1ccc(O)c2ncccc12 [Entry 34, 5-aminoquinolin-8-ol] | 1.84 µM | − (−, >1.5) | 38% | 37.3 ± 2.1 µM | 1.28 ± 0.3 µM | 0.218 ± 0.04 µM |  | 2.36 ± 0.5 µM | − (−, <2.0) | 8.92 ± 1.2 µM | 11.9 µM | b = bottom value of the curve, Calcein-AM HUVEC [1]: 19%; effect on the levels of Met-14-3-3γ [2, 18]: no effect; b = bottom value in the dose-response curve, hMetAP2 ([4]; noted only when above 15%): 26%; selectivity for HUVEC inhibition than HFF ([5]; calcein-AM): ~30 times; more potent against HUVEC than Jurkat T ([6]; 3H-T uptake): about 8 times; more potent against HUVEC than HeLa ([9]; 3H-T uptake): about 8 times; effect on the levels of Ac-p53 [10, 18]: no effect
